The target in assay [1] is T1, NAD-dependent protein deacetylase sirtuin-2 (Homo sapiens, UniProt Q8IXJ6).
T1 sequence (Q8IXJ6 whole entry): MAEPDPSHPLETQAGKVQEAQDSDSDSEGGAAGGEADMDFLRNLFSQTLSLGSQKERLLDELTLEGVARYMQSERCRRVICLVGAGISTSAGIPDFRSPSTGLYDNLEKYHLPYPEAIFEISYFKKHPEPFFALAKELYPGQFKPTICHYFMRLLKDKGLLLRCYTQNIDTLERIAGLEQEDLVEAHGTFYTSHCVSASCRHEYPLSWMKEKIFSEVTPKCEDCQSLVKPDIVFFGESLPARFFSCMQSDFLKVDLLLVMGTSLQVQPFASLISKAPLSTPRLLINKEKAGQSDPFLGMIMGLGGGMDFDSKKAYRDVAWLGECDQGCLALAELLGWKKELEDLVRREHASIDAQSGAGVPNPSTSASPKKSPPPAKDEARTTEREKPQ
Nature of the assay: Inhibition of human recombinant SIRT2 using Fluor de Lys-SIRT as substrate incubated for 60 mins prior to substrate addition measured after 60 mins by fluorimetric analysis. The essentials:
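Human recombinant SIRT2 preincubated with 1 mM NAD⁺ and serial compound dilutions for 60 min at 37 °C, then 25 μM Fluor de Lys-SIRT substrate added. Reaction stopped at 60 min with Developer II containing nicotinamide. Fluorescence read 45 min later at ex 360/em 460 nm. % inhibition taken against control wells. IC₅₀ obtained by regression of log[Inh] vs logit % inhibition; means of ≥3 experiments.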

Assay [2] concerns the target T2, NAD-dependent protein deacetylase sirtuin-1 (Homo sapiens, UniProt Q96EB6).
T2 sequence (Q96EB6 whole entry): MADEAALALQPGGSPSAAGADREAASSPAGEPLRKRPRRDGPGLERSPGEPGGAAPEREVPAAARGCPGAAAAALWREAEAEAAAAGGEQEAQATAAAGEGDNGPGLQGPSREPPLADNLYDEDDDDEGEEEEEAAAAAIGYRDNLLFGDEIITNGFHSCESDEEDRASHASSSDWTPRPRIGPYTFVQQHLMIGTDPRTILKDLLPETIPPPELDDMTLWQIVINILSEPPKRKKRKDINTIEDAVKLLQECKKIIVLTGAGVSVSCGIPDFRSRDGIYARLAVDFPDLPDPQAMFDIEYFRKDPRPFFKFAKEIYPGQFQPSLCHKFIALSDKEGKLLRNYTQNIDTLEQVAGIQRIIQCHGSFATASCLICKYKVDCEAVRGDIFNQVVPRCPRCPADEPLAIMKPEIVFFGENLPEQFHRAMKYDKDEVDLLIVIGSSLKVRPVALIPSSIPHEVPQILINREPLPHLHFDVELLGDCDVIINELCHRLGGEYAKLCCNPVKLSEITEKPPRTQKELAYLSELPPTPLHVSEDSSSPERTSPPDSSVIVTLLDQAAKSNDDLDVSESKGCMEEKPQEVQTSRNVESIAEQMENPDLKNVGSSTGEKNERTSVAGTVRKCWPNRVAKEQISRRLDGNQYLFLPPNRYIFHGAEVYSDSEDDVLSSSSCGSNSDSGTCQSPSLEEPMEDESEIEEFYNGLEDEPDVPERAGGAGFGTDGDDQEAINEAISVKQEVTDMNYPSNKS
Nature of the assay: Inhibition of human recombinant SIRT1 using Fluor de Lys-SIRT as substrate incubated for 60 mins prior to substrate addition measured after 60 mins by fluorimetric analysis. The essentials:
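Human recombinant SIRT1 run the same way: 60 min at 37 °C with 1 mM NAD⁺ and serial compound dilutions, then 25 μM Fluor de Lys-SIRT substrate for 60 min. Stopped with nicotinamide-containing Developer II and read 45 min later at ex 360/em 460 nm. IC₅₀ from logit regression of % inhibition vs control; means of ≥3 experiments.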

As to `NC(=O)c1ccccc1Nc1cccc(OCCc2ccc(Cl)cc2)c1`, the IC50 is 0.83 µM in assay [1] and more than 100 µM in assay [2]. As to `NC(=O)c1ccccc1Nc1cccc(OCCc2ccc(C(F)(F)F)cc2)c1`, the 50% inhibitory concentration (IC50) was 1.4 µM in assay [1] and more than 100 µM in assay [2]. For `NC(=O)c1ccccc1Nc1cccc(OCCc2ccccc2F)c1`, the IC50 in assay [1] was 2 µM; in assay [2] it was more than 100 µM. For the compound `NC(=O)c1ccccc1Nc1cccc(Oc2ccccc2)c1`, in assay [1], the IC50 is 25 µM. Still for that read-out and setting: then `CC(C)(C)c1ccc(Nc2ccccc2C(N)=O)cc1`, with more than 100 µM. For `Cc1ccc(CCOc2cccc(Nc3ccccc3C(N)=O)c2)cc1`, the half-maximal inhibitory concentration (IC50) in assay [1] was 1.6 µM; in assay [2], more than 100 µM.

`NC(=O)c1ccccc1Nc1cccc(C(=O)Nc2ccccc2)c1`: the IC50 in assay [1] was 83 µM; in assay [2], more than 100 µM. Take `NC(=O)c1ccccc1Nc1ccc(NC(=O)C2CCCCC2)cc1`: the IC50 was 25 µM in assay [1] and more than 100 µM in assay [2]. On to `NC(=O)c1ccccc1Nc1cccc(OCC2CCCCC2)c1`, for which the IC50 in assay [1] came out at 24 µM; in assay [2], 210 µM. Consider `CN(C(=O)c1cccc(Nc2ccccc2C(N)=O)c1)c1ccccc1`, for which the IC50 in assay [1] and in assay [2] was more than 100 µM throughout. In the case of `N#Cc1ccc(Nc2ccccc2C(N)=O)cc1`, the concentration for half-maximal inhibition (IC50) in assay [1] was found to be 93 µM.

For the compound `CN(C(=O)c1ccc(Nc2ccccc2C(N)=O)cc1)c1ccccc1`, the results for the IC50 in assay [1] and in assay [2] were 69 µM and more than 100 µM, respectively.

Take `NC(=O)c1ccccc1NCc1ccccc1`: in assay [1], the half-inhibitory concentration (IC50) was more than 100 µM.

In the case of `COC(=O)/C=C/c1cccc(Nc2ccccc2C(N)=O)c1`, the half-inhibitory concentration (IC50) in assay [1] amounted to 32 µM. As for `CNC(=O)c1ccccc1Nc1ccccc1`, the IC50 in assay [1] and in assay [2] was more than 100 µM each time. Regarding `NC(=O)c1ccccc1Nc1cccc(CO)c1`, the IC50 in assay [1] is more than 100 µM. `NC(=O)c1ccccc1Nc1cccc(C(=O)O)c1`: the IC50 in assay [1] and in assay [2] was more than 100 µM in each case. On to `CN(C(=O)c1ccccc1)c1ccc(Nc2ccccc2C(N)=O)cc1`, for which the figures for the half-inhibitory concentration (IC50) in assay [1] and in assay [2] were more than 300 µM and more than 100 µM, respectively. Consider `CN(C)C(=O)c1ccccc1Nc1ccccc1`, for which the IC50 in assay [1] and in assay [2] was more than 100 µM in each case. With `Cc1cccc(CCOc2cccc(Nc3ccccc3C(N)=O)c2)c1`, the IC50 is 1.8 µM in assay [1] and more than 100 µM in assay [2].

In the case of `NC(=O)c1ccccc1Nc1cccc(/C=C/C(=O)O)c1`, the IC50 in assay [1] was more than 100 µM. As to `NC(=O)c1ccccc1Nc1ccc(NC(=O)c2ccncc2)cc1`, the concentration for half-maximal inhibition (IC50) in assay [1] and in assay [2] was more than 100 µM throughout. With `NC(=O)c1ccccc1Nc1cccc(CCO)c1`, in assay [1], the IC50 is more than 100 µM. For `NC(=O)c1ccccc1Nc1cccc(CCC(=O)O)c1`, the IC50 in assay [1] was more than 100 µM; in assay [2] it was 93 µM. In the case of `NC(=O)c1ccccc1Nc1cccc(OCCc2ccccc2Cl)c1`, the IC50 in assay [1] was 1.5 µM; in assay [2], more than 100 µM. For `NC(=O)c1ccccc1Nc1cccc(OCCc2ccccc2Br)c1`, in that order: 1.1 µM and more than 100 µM. Turning to `O=C(O)c1ccccc1Nc1ccccc1` [FENAMIC ACID], the IC50 in assay [1] was more than 100 µM; in assay [2], 68 µM. With `COC(=O)c1ccc(Nc2ccccc2C(N)=O)cc1`, the IC50 in assay [1] was 83 µM; in assay [2], more than 100 µM. For `NC(=O)c1ccccc1Nc1ccc(/C=C\c2ccccc2)cc1`, in that order: 20 µM and more than 100 µM. Regarding `NC(=O)c1ccccc1Nc1cccc(OCCc2ccc(F)cc2)c1`, the 50% inhibitory concentration (IC50) in assay [1] is 2.7 µM; in assay [2], more than 100 µM.

As to `CSc1ccc(Nc2ccccc2C(N)=O)cc1`, the IC50 in assay [1] is more than 100 µM. As for `NC(=O)c1ccccc1Nc1ccc(NC(=O)c2ccccc2)cc1`, the values for the IC50 in assay [1] and in assay [2] were 17 µM and more than 100 µM, respectively. For `CN(c1ccccc1)c1ccccc1C(N)=O`, the IC50 in assay [1] was more than 100 µM; in assay [2], 75 µM. In the case of `NC(=O)c1ccccc1Nc1ccc(-c2ccccc2)cc1`, the IC50 in assay [1] and in assay [2] was more than 100 µM each time. Turning to `NC(=O)c1ccccc1Nc1cccc(OCCCc2ccccc2)c1`, the concentration for half-maximal inhibition (IC50) is 4.3 µM in assay [1] and more than 300 µM in assay [2]. For `NC(=O)c1ccccc1Nc1ccccc1` [ANILINOBENZAMIDE], the half-inhibitory concentration (IC50) in assay [1] was more than 100 µM. Consider `NC(=O)c1ccccc1Nc1ccc(Oc2ccccc2)cc1`, for which the IC50 in assay [1] and in assay [2] was more than 100 µM in each case. For `CC(C)COc1cccc(Nc2ccccc2C(N)=O)c1`, the values for the half-inhibitory concentration (IC50) in assay [1] and in assay [2] were 30 µM and more than 300 µM, respectively. On to `NC(=O)c1ccccc1Nc1ccc(CCc2ccccc2)cc1`, for which the concentration for half-maximal inhibition (IC50) is 88 µM in assay [1] and more than 100 µM in assay [2]. On to `COC(=O)CCc1cccc(Nc2ccccc2C(N)=O)c1`, for which the IC50 in assay [1] came to 93 µM. As for `NC(=O)c1ccccc1Nc1ccc2ccccc2c1`, the IC50 in assay [1] and in assay [2] was more than 100 µM in each case. In the case of `CN(Cc1ccccc1)C(=O)c1cccc(Nc2ccccc2C(N)=O)c1`, the IC50 was 40 µM in assay [1] and more than 100 µM in assay [2]. For `NC(=O)c1ccccc1Nc1ccc(NC(=O)c2cccnc2)cc1`, in that order: 38 µM and more than 100 µM. For `NC(=O)c1ccccc1Nc1cccc(C(=O)NCc2ccccc2)c1`, in that order: 39 µM and more than 100 µM. Turning to `NC(=O)c1ccccc1Nc1cccc(OCCc2ccc(Br)cc2)c1`, the concentration for half-maximal inhibition (IC50) is 1.2 µM in assay [1] and more than 100 µM in assay [2]. For `NC(=O)c1ccccc1Oc1ccccc1`, in that order: more than 100 µM and more than 100 µM.

For `CC(=O)Nc1ccc(Nc2ccccc2C(N)=O)cc1`, the 50% inhibitory concentration (IC50) in assay [1] is 77 µM; in assay [2], more than 100 µM. As to `Cc1ccc(Nc2ccccc2C(N)=O)cc1`, the values for the half-maximal inhibitory concentration (IC50) in assay [1] and in assay [2] were 60 µM and more than 100 µM, respectively. As for `NC(=O)c1ccccc1Nc1cccc(C(F)(F)F)c1`, in assay [1], the IC50 turned out to be 100 µM. For `NC(=O)c1ccccc1Nc1ccc(C(=O)O)cc1`, in assay [1], the IC50 is more than 100 µM. Regarding `NC(=O)c1ccccc1Nc1ccc(C(F)(F)F)cc1`, in assay [1], the concentration for half-maximal inhibition (IC50) was found to be 69 µM.

Take `NC(=O)c1ccccc1Sc1ccccc1`: the IC50 in assay [1] is more than 100 µM. Take `CN(C(=O)c1ccccc1)c1cccc(Nc2ccccc2C(N)=O)c1`: the IC50 in assay [1] and in assay [2] was more than 100 µM in each case. With `NC(=O)c1ccccc1Nc1cccc(OCCc2cccc(Cl)c2)c1`, the IC50 in assay [1] was 2 µM; in assay [2], more than 100 µM.

For the compound `NC(=O)c1ccccc1Nc1ccc(C(=O)Nc2ccccc2)cc1`, the figures for the concentration for half-maximal inhibition (IC50) in assay [1] and in assay [2] were 23 µM and more than 100 µM, respectively.

As for `NC(=O)c1ccccc1Nc1ccc(NC(=O)c2ccccn2)cc1`, the IC50 in assay [1] and in assay [2] was more than 100 µM throughout. As for `NC(=O)c1ccccc1Nc1cccc(OCCc2ccccc2C(F)(F)F)c1`, the IC50 was 3.1 µM in assay [1] and more than 100 µM in assay [2]. For `NC(=O)c1ccccc1Nc1cccc(OCc2ccccc2)c1`, the half-inhibitory concentration (IC50) was 54 µM in assay [1] and more than 300 µM in assay [2].

`NC(=O)c1ccccc1Nc1cccc(OCCc2cccc(Br)c2)c1`: the half-inhibitory concentration (IC50) is 3.4 µM in assay [1] and more than 100 µM in assay [2].

Regarding `NC(=O)c1ccccc1Nc1ccc(NC(=O)C2CCNCC2)cc1`, the values for the 50% inhibitory concentration (IC50) in assay [1] and in assay [2] were 53 µM and more than 100 µM, respectively. Take `Cc1cccc(Nc2ccccc2C(N)=O)c1`: in assay [1], the IC50 is 72 µM. Consider `NC(=O)c1ccccc1Nc1cccc(NC(=O)Cc2ccccc2)c1`, for which the IC50 in assay [1] was 74 µM; in assay [2] it was more than 100 µM. On to `NC(=O)c1ccccc1Nc1cccc(OCCc2cccc(C(F)(F)F)c2)c1`, for which the IC50 in assay [1] is 2.1 µM; in assay [2] it was more than 100 µM. For `NC(=O)c1ccccc1Nc1ccc(Cl)cc1`, in that order: more than 100 µM and 56 µM. With `NC(=O)c1ccccc1Nc1cccc(-c2ccccc2)c1`, in assay [1], the concentration for half-maximal inhibition (IC50) came to 33 µM. Take `Cc1ccccc1CCOc1cccc(Nc2ccccc2C(N)=O)c1`: the figures for the half-inhibitory concentration (IC50) in assay [1] and in assay [2] were 1.8 µM and more than 100 µM, respectively.

A word on the IC50: it is the point on the concentration scale where inhibition reaches its midpoint.
